Assay results of several laboratories.
Target: Alpha-2B adrenergic receptor (ADRA2B, Homo sapiens, UniProt P18089)
Concentration: 10 µM
Sequence (P18089 1-450, as in one of the studies): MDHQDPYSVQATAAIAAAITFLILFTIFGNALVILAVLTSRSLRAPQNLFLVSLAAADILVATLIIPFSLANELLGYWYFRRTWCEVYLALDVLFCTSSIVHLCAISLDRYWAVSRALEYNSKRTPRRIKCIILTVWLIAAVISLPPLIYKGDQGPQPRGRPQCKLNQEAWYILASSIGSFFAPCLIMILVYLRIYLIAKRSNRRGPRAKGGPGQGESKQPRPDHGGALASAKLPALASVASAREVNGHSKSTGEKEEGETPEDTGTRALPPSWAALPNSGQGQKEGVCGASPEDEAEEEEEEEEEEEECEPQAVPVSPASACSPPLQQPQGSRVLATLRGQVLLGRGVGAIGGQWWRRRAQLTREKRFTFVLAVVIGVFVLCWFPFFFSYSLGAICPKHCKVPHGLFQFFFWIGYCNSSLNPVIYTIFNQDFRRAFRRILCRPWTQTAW

| Structure (SMILES) | effect on | method | inhibition |
| --- | --- | --- | --- |
| O=C1c2ccccc2C(=O)N1CC#Cc1ccc2c(c1)C=C([N+](=O)[O-])C(C(F)(F)F)O2 (stereo not drawn) | ligand displacement | radioligand | 70% |
| CCN(CC)c1ccc(C2Nc3ccc(C(=O)c4ccccc4)cc3NC3=C2C(=O)CC(C)(C)C3)cc1 (stereo not drawn) | ligand displacement | radioligand | -8% |
| O=[N+]([O-])C1=Cc2cc(I)ccc2OC1C(F)(F)F (stereo not drawn) | ligand displacement | radioligand | 66% |
| COc1cc(NC(C)=O)c(Cl)cc1C(=O)Nc1nccs1 | cell-free assay |  | -12.7% |
| O=C(NNS(=O)(=O)c1ccccc1F)c1cc(F)cc(-c2ccccn2)c1 | cell-free assay |  | -3.78% |
| N#Cc1cc(Cn2c(N3CCCC3)nc3ccccc32)ccc1F | ligand displacement |  | 18.7% |
| Oc1cccc(Nc2nc(-c3ccc(F)cc3F)cs2)c1 | cell-free assay |  | -29.7% |
| CCCNc1nc2ccccc2n1Cc1ccc(Cl)cc1 | ligand displacement |  | 83% |
| CN(C)C(=O)Cn1cc(-c2nc(C3(c4ccc(-c5cnc(N)nc5)cc4)CC3)no2)cn1 | cell-free assay |  | -3.57% |
